Measured values gathered from unrelated publications.
Target: Serine/threonine-protein kinase DCLK1 (DCLK1, Homo sapiens, UniProt O15075)
Method: competition with immobilised ligand
Residues used in one study (O15075 1-740): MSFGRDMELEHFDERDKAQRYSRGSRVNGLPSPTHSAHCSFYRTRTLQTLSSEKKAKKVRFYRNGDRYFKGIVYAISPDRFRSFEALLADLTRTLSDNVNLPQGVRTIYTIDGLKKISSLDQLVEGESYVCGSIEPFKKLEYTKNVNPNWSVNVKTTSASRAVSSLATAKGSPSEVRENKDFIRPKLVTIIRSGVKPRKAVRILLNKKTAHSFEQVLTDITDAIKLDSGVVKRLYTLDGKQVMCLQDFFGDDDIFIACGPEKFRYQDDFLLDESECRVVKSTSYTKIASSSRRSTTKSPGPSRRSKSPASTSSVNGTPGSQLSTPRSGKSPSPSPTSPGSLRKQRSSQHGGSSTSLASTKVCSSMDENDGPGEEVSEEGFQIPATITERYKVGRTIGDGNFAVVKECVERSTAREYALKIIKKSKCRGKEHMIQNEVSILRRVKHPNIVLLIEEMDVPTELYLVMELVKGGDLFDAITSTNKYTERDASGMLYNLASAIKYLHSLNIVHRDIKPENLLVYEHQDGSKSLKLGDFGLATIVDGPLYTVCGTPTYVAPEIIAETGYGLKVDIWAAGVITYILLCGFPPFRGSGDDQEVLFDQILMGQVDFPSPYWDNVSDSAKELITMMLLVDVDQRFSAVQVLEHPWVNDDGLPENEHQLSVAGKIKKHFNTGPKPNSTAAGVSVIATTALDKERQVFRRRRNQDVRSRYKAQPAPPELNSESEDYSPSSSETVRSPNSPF

Nc1ncc2c(n1)-c1c([nH]c3ccc(C#CC4CC4)cc13)CCCC2
remaining binding (binding; 1 µM): 100%

O=C(N1CCS(=O)(=O)CC1)N1C[C@H](c2ccc(OC(F)(F)F)cc2)C[C@H](c2nc(C3CC3)no2)C1
remaining binding (cell-free assay; 1 µM): 100%

C[C@@H]1CCN(c2nccc(-c3cnn4ncccc34)n2)C1
remaining binding (binding; 1 µM): 84%

C[C@@H]1CN(c2ccc3ncc(-c4ccc5[nH]nc(C6CC6)c5c4)n3n2)C[C@H](C)O1
remaining binding (binding; 50 nM): 84%

c1cncc(-c2cccc(Nc3nccc(NC4CCCCC4)n3)c2)c1
remaining binding (binding; 10 µM): 92%

O=C(Nc1c[nH]nc1C(=O)NC1CCNCC1)c1cc(F)cc(F)c1
remaining binding (binding; 1 µM): 79%

FC(F)(F)Oc1cccc(-c2cnc3ccc(-c4ccncc4)nn23)c1
remaining binding (cell-free assay; 5 µM): 69%

Cc1noc([C@H]2C[C@@H](c3ccc(C(F)(F)F)cc3)CN(C(=O)N3CCS(=O)(=O)C3)C2)n1
remaining binding (cell-free assay; 1 µM): 75%

N[C@H]1CCN(c2nccc(-c3cnn4ncccc34)n2)C1
remaining binding (binding; 1 µM): 83%

CC(C)CC(=O)N1CCc2nc(-c3ccc(Br)cc3)nc(N(C)Cc3ccccc3)c2C1
remaining binding (cell-free assay; 0.1 µM): 100%

COc1cnc(Nc2cccc(S(N)(=O)=O)c2)nc1N1CCN(c2ccccc2)C(=O)C1
remaining binding (binding; 1 µM): 83%

COc1ccnn2ncc(-c3ccnc(N(C)C)n3)c12
remaining binding (binding; 1 µM): 80%

COc1cc(C(=O)N2CCC(N3CCN(C)CC3)CC2)ccc1Nc1ncc2c(n1)N(C)c1ccccc1C(=O)N2C
remaining binding (binding; 10 µM): 4.2%

COc1ccc2cc(OCC3(C(=O)O)CN(C(=O)c4ccc(F)cc4)C3)ccc2c1
remaining binding (cell-free assay; 1 µM): 100%

Cc1cnc(Nc2ccc(C(=O)N3CCC(N4CCCC4)CC3)cc2)nc1-c1cc2ccccc2s1
remaining binding (binding; 1 µM): 68%

Cc1nccc(COC(=O)N2C[C@@H]3[C@@H](CNC(=O)c4ccc5[nH]nnc5c4)[C@@H]3C2)n1
remaining binding (cell-free assay; 1 µM): 90%

Cc1cnn2ncc(-c3ccnc(N(C)C)n3)c2c1
remaining binding (binding; 1 µM): 91%

O=C(NCCCN1CCOCC1)c1ccc(Nc2ncc(Cl)c(-c3ccc(Cl)s3)n2)cc1
remaining binding (binding; 1 µM): 56%

F[C@@H]1CCN(c2nccc(-c3cnn4ncccc34)n2)C1
remaining binding (binding; 1 µM): 82%

Cc1cc(-c2cc(C(F)(F)F)ccc2O[C@H]2C[C@@]2(CNS(=O)(=O)c2ccc([N+](=O)[O-])cc2)c2ccc(F)cc2F)[nH]n1
remaining binding (cell-free assay; 0.3 µM): 32%

N#Cc1ccccc1CSc1nnc2c(n1)[nH]c1ccccc12
remaining binding (binding; 10 µM): 100%

Nc1c(C(=O)NCc2ccc(C(=O)NCCCC3CCCCC3)cc2)cnn1-c1ccccc1
remaining binding (cell-free assay; 0.1 µM): 100%

O=C(c1ccc(Nc2nccc(-c3cc4ccccc4s3)n2)cc1)N1CCC(N2CCCC2)CC1
remaining binding (binding; 1 µM): 86%

Cn1nc(C(=O)NCc2ccc(C(=O)O)cc2)cc1-c1ccc2[nH]ccc2c1
remaining binding (cell-free assay; 0.1 µM): 88%

CN(C)c1nccc(-c2cnc3ncccn23)n1
remaining binding (binding; 1 µM): 61%
